What was measured:
[1] = biological target: T1, D(2) dopamine receptor (Homo sapiens, UniProt P14416); conditions: CHO, 1 uM
[2] = tested on: Liver microsome; test: Metabolic stability in human liver microsomes in absence of NADPH; assay type: ADME
[3] = biological target: T2, D(3) dopamine receptor (Homo sapiens, UniProt P35462); test: Displacement of [3H]-Spiperone from human recombinant dopamine D3 receptor expressed in CHO cells; assay type: cell-based
[4] = Fraction unbound in human plasma by equilibrium dialysis method; assay type: ADME, cell-free
[5] = biological target: T3, D(1A) dopamine receptor (Homo sapiens, UniProt P21728); conditions: CHO, 1 uM
[6] = biological target: T4, D(4) dopamine receptor (Homo sapiens, UniProt P21917); test: Displacement of [3H]-Spiperone from human recombinant dopamine D4 receptor expressed in CHOK1 cells; assay type: cell-based, CHO-K1
T4 sequence (P21917 whole entry): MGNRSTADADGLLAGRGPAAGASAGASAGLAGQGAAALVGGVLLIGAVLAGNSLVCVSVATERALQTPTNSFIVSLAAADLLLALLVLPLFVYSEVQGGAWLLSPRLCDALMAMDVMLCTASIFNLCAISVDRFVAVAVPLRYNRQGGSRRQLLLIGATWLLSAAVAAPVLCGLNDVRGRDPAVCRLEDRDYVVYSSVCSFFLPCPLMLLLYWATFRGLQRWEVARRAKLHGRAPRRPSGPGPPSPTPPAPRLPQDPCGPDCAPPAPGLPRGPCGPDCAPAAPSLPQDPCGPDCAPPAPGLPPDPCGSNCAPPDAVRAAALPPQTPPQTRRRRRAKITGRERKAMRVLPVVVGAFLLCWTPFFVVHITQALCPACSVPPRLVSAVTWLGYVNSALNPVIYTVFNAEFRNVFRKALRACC
Summary of the method: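 Radioligand binding at human D4 receptor using [3H]-spiperone, run as a contract assay in duplicate. IC50 and Ki were derived from concentration–response data. Single-point values are % inhibition of specific binding at 10 µM test compound.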

[7] = biological target: Dopamine receptors; D3 & D4 (Homo sapiens) (UniProt P35462+P21917); test: Selectivity ratio of Ki for human recombinant dopamine D3 receptor to Ki for human recombinant dopamine D4 receptor
[8] = biological target: T5, D(1B) dopamine receptor (Homo sapiens, UniProt P21918); test: Displacement of [3H]-SCH-23390 from human recombinant dopamine D5 receptor expressed in CHO cells; assay type: cell-based
[9] = tested on: Liver microsome; test: Drug metabolism in rat liver microsomes assessed as oxidative dealkylated metabolite formation in presence of NADPH; assay type: ADME
[10] = tested on: Liver microsome; test: Drug metabolism in human liver microsomes assessed as (S)-2-((6-chloropyridin-2-yloxy)methyl)morpholine formation in presence of NADPH; assay type: ADME
[11] = biological target: T3, D(1A) dopamine receptor; test: Displacement of [3H]-SCH-23390 from human recombinant dopamine D1 receptor expressed in CHO cells; assay type: cell-based
[12] = biological target: T1, D(2) dopamine receptor; test: Displacement of [3H]-Spiperone from human recombinant dopamine D2S receptor expressed in CHO cells; assay type: cell-based
[13] = biological target: T1, D(2) dopamine receptor; conditions: CHO, 1 uM; remark: listed apart in the source
[14] = organism: Homo sapiens; test: Selectivity ratio of Ki for human recombinant dopamine D2S receptor to Ki for human recombinant dopamine D4 receptor
[15] = organism: Homo sapiens; test: Selectivity ratio of Ki for human recombinant dopamine D5 receptor to Ki for human recombinant dopamine D4 receptor
[16] = organism: Homo sapiens; test: Selectivity ratio of Ki for human recombinant dopamine D1 receptor to Ki for human recombinant dopamine D4 receptor
[17] = tested on: Liver microsome; test: Metabolic stability in rat liver microsomes in absence of NADPH; assay type: ADME
[18] = biological target: T1, D(2) dopamine receptor; test: Displacement of [3H]-Spiperone from human recombinant dopamine D2L receptor expressed in CHO cells; assay type: cell-based
[19] = organism: Homo sapiens; test: Selectivity ratio of Ki for human recombinant dopamine D2L receptor to Ki for human recombinant dopamine D4 receptor
[20] = tested on: Plasma; test: Fraction unbound in rat plasma by equilibrium dialysis method; assay type: ADME, cell-free
[21] = biological target: T2, D(3) dopamine receptor; conditions: CHO, 1 uM
[22] = biological target: T1, D(2) dopamine receptor; test: Displacement of [3H]-Spiperone from human recombinant dopamine D2S receptor expressed in CHO cells at 10 uM relative to control; assay type: cell-based
Summary of the method: (§1)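 Off-target dopamine receptor radioligand binding (D1, D2L, D2S, D3, D5), run as a contract assay. Test compound at a single concentration of 10 µM, reported as % inhibition of specific binding, measured in duplicate.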

[23] = biological target: T5, D(1B) dopamine receptor; conditions: CHO, 1 uM
[24] = Ratio of drug level in brain to plasma in rat at 0.25 mg/kg, iv administered through cassette dosing at 0.25 hrs; assay type: ADME, organism-based
[25] = Drug uptake in rat brain at 0.25 mg/kg, iv administered through cassette dosing at 0.25 hrs; assay type: ADME, organism-based; conditions: read-out: Drug uptake
[26] = Plasma concentration in rat at 0.25 mg/kg, iv administered through cassette dosing at 0.25 hrs; assay type: ADME, organism-based
[27] = tested on: Liver microsome; test: Drug level in human liver microsomes treated with (S)-2-((6-chloropyridin-2-yloxy)methyl)-4-((6-fluoro-1H-indol-3-yl)methyl)morpholine in presence of NADPH; assay type: ADME
Summary of the method: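 Human liver microsomes incubated with compound plus NADPH, alongside a matched no-NADPH incubation; samples profiled for remaining parent and for metabolites formed.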

[28] = biological target: T2, D(3) dopamine receptor; test: Displacement of [3H]-Spiperone from human recombinant dopamine D3 receptor expressed in CHO cells at 10 uM relative to control; assay type: cell-based
Summary of the method: as §1

[29] = biological target: T1, D(2) dopamine receptor; test: Displacement of [3H]-Spiperone from human recombinant dopamine D2L receptor expressed in CHO cells at 10 uM relative to control; assay type: cell-based
Summary of the method: as §1

[30] = biological target: T3, D(1A) dopamine receptor; test: Displacement of [3H]-SCH-23390 from human recombinant dopamine D1 receptor expressed in CHO cells at 10 uM relative to control; assay type: cell-based
Summary of the method: as §1

[31] = biological target: T5, D(1B) dopamine receptor; test: Displacement of [3H]-SCH-23390 from human recombinant dopamine D5 receptor expressed in CHO cells at 10 uM relative to control; assay type: cell-based
Summary of the method: as §1

T2 sequence (P35462 whole entry): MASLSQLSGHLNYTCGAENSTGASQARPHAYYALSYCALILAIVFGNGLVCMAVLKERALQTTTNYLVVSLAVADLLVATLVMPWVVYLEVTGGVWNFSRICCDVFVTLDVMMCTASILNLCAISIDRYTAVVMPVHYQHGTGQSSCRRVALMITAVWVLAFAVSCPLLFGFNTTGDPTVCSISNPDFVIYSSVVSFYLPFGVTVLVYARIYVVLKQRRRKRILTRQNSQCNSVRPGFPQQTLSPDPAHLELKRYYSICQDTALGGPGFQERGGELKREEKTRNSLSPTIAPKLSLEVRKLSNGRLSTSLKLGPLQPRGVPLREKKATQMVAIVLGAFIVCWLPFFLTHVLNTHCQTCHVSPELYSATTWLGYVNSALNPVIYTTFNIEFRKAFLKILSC
T5 sequence (P21918 whole entry): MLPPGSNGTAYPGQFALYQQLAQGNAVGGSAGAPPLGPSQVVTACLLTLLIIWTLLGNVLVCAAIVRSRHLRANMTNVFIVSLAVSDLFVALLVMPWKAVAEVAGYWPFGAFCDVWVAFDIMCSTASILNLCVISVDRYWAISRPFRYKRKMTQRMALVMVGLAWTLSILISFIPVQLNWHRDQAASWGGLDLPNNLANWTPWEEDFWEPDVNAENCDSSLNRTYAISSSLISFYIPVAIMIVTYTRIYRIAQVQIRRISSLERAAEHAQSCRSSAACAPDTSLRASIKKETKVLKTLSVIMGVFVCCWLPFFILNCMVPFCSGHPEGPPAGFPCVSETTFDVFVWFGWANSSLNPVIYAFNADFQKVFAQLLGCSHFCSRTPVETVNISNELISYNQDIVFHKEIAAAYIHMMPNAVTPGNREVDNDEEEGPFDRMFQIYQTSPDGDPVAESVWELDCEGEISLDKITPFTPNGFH
T1 sequence (P14416 whole entry): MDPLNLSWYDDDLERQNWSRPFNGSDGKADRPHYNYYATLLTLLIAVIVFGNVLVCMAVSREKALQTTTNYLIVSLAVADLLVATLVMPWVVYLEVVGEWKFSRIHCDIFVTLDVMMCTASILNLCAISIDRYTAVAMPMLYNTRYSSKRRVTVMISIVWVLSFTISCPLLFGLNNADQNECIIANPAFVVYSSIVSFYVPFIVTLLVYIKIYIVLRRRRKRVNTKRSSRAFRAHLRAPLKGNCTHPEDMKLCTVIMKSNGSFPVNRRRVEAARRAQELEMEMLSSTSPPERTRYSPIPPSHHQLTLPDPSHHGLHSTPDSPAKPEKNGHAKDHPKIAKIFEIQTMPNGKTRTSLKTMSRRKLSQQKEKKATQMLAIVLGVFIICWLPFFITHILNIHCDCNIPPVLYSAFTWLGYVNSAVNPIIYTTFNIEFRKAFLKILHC
Chain of Dopamine receptors; D3 & D4 (Homo sapiens) (P35462 whole entry, looked up, one chain of several): as the sequence (P35462 whole entry) above
T3 sequence (P21728 whole entry): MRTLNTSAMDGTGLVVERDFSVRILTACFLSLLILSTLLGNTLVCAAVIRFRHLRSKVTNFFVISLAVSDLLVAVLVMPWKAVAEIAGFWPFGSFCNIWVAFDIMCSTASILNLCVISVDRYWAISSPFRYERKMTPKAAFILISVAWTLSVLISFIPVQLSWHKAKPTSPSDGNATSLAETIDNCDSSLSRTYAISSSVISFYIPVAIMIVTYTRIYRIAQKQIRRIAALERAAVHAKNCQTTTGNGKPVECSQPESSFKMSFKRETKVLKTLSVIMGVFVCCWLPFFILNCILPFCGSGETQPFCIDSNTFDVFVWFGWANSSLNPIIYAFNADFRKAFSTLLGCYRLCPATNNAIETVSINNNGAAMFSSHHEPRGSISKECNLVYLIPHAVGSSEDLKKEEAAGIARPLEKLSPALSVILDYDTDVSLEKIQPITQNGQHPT

SMILES	Ki [3] [nM]	Fu [4]	IC50 [6] [nM]	Ki [6] [nM]	Ratio Ki [7]	Ki [8] [nM]	Ki [11] [nM]	Ki [12] [nM]	Ratio Ki [14]	Ratio Ki [15]	Ratio Ki [16]	Ki [18] [nM]	Ratio Ki [19]	Fu [20]	inhibition [22] [%]	Kp [24]	concentration at 0.25 h [25] [ng/g]	concentration at 0.25 h [26] [ng/mL]	also measured
Fc1ccc2c(CN3CCO[C@H](COc4cccc(Cl)n4)C3)c[nH]c2c1	> 10000	0.015	11.9	3.3	> 1000	> 10000	> 10000	> 10000	> 1000	> 1000	> 1000	> 10000	> 1000	0.016	< 50				inhibition [1]: < 10%; Stability [2]: Stable; inhibition [5]: < 10%; Drug metabolism [9]: metabolite_detected; Drug metabolism [10]: metabolite_detected; inhibition [13]: < 10%; Stability [17]: Stable; inhibition [21]: < 10%; inhibition [23]: < 10%
Cc1ccc(CN2CCO[C@H](CSc3ccccc3)C2)cc1C	> 10000	0.001	27	7.4	> 1000	> 10000	> 10000	> 10000	> 1000	> 1000	> 1000	> 10000	> 1000	0.004	< 50	5.73	132	23.1	
Clc1cccc(OC[C@@H]2CNCCO2)n1																			Drug metabolism [27]: metabolite_detected
Clc1ccc(CN2CCO[C@H](CSc3ccccc3)C2)cc1	> 10000	0.008	34	9.4	> 1000	> 10000	> 10000	> 10000	> 1000	> 1000	> 1000	> 10000	> 1000	0.005	< 50	5.03	131	26.1	
COc1ccc(CN2CCO[C@H](COc3ccccc3)C2)cc1F		0.031	56	14.3										0.037	76	7.38	108	14.7	inhibition [28]: < 50%; inhibition [29]: 78%; inhibition [30]: < 50%; inhibition [31]: < 50%

Source: ChEMBL document CHEMBL3792377, “Synthesis and characterization of a series of chiral alkoxymethyl morpholine analogs as dopamine receptor 4 (D4R) antagonists” (Bioorg Med Chem Lett, 2016)
